In ChEMBL document CHEMBL4196172 (J Med Chem, 2018):
Active and inactive are the calls of the source. No cut-off for these calls is given here.

What was measured:
[1] = target: cGMP-specific 3',5'-cyclic phosphodiesterase (Homo sapiens, UniProt O76074); experiment: Inhibition of human PDE5A1 catalytic domain (535 to 860 residues) expressed in Escherichia coli BL21 using 3H-cGMP as substrate after 15 mins by liquid scintillation counting
[2] = Half life in rat liver microsomes at 0.5 uM; type: ADME, microsome
[3] = Intrinsic clearance in rat liver microsomes at 0.5 uM; type: ADME, microsome
[4] = Apparent clearance in rat liver microsomes at 0.5 uM; type: ADME, microsome; conditions: read-out: CLH(app)
[5] = Hepatic extraction ratio in rat liver microsomes at 0.5 uM; type: ADME, microsome; conditions: read-out: ERH
[6] = Metabolic stability in rat liver microsomes assessed as stability rate constant at 0.5 uM; type: ADME, microsome
Rattus norvegicus [7] = experiment: Anti-hypertensive activity in MCT-induced pulmonary hypertension Wistar rat model assessed as mean pulmonary artery pressure at 10 mg/kg, po administered for 3 weeks (reference value: 52.55 mmHg); type: functional
Method in brief: (§1)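 PAH was induced in rats by monocrotaline (MCT) injection and confirmed after 3 weeks against an untreated control group. Treated groups received oral dosing and were compared with the MCT model group. Read-outs were mean pulmonary artery pressure, right ventricle hypertrophy index, and small pulmonary artery wall thickness as % of external diameter. Data are mean ± S.E.M., n = 6-9/group.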

Rattus norvegicus [8] = experiment: Anti-hypertensive activity in MCT-induced pulmonary hypertension Wistar rat model assessed as reduction in RVHI at 10 mg/kg, po administered for 3 weeks; type: functional, organism-based; method in brief: as §1
Rattus norvegicus [9] = experiment: Anti-hypertensive activity in MCT-induced pulmonary hypertension Wistar rat model assessed as reduction in wall thickness percentage at 10 mg/kg, po administered for 3 weeks; type: functional, organism-based; method in brief: as §1
Homo sapiens = species on record: Homo sapiens; experiment: Selectivity ratio of IC50 for PDE11A catalytic domain (588 to 911 residues) (unknown origin) to IC50 for human PDE5A1 catalytic domain (535 to 860 residues)
[10] = target: cGMP-dependent 3',5'-cyclic phosphodiesterase (Homo sapiens, UniProt O00408); experiment: Inhibition of PDE2A catalytic domain (580 to 919 residues) (unknown origin) expressed in Escherichia coli BL21 using 3H-cGMP as substrate after 15 mins by liquid scintillation counting
[11] = target: 3',5'-cyclic-AMP phosphodiesterase 4D (Homo sapiens, UniProt Q08499); experiment: Inhibition of PDE4D2 catalytic domain (86 to 413 residues) (unknown origin) expressed in Escherichia coli BL21 using 3H-cAMP as substrate after 15 mins by liquid scintillation counting
[12] = target: Cone cGMP-specific 3',5'-cyclic phosphodiesterase subunit alpha' (Homo sapiens, UniProt P51160); experiment: Inhibition of PDE6C catalytic domain (1 to 858 residues) (unknown origin) expressed in Escherichia coli BL21 using 3H-cGMP as substrate after 15 mins by liquid scintillation counting
[13] = target: cAMP and cAMP-inhibited cGMP 3',5'-cyclic phosphodiesterase 10A (Homo sapiens, UniProt Q9Y233); experiment: Inhibition of PDE10A catalytic domain (449 to 770 residues) (unknown origin) expressed in Escherichia coli BL21 using 3H-cAMP as substrate after 15 mins by liquid scintillation counting
[14] = target: Dual 3',5'-cyclic-AMP and -GMP phosphodiesterase 11A (Homo sapiens, UniProt Q9HCR9); experiment: Inhibition of PDE11A catalytic domain (588 to 911 residues) (unknown origin) expressed in Escherichia coli BL21 using 3H-cAMP as substrate after 15 mins by liquid scintillation counting
[15] = target: Voltage-gated inwardly rectifying potassium channel KCNH2 (Homo sapiens, UniProt Q12809); experiment: Inhibition of human ERG expressed in CHO cells by automated patch clamp assay; type: cell-based
Cytochrome P450 1A2 = target: T1, Cytochrome P450 1A2 (Homo sapiens, UniProt P05177); experiment: Inhibition of CYP1A2 in human liver microsomes in presence of NADPH; type: ADME
T1 sequence (P05177 whole entry): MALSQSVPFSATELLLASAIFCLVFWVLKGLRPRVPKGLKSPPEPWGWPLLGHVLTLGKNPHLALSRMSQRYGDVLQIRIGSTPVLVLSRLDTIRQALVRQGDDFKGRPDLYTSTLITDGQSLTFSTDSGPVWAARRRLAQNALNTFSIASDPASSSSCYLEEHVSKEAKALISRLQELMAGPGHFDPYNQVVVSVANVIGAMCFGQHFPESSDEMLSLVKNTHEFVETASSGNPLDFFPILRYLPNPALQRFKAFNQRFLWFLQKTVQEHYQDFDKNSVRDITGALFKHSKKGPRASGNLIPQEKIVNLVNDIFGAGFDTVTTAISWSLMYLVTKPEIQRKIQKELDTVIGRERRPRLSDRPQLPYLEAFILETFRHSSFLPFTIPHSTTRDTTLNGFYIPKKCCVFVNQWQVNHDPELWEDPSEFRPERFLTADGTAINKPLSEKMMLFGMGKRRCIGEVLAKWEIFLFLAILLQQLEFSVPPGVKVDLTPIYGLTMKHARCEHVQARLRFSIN

Cytochrome P450 2B6 = target: T2, Cytochrome P450 2B6 (Homo sapiens, UniProt P20813); experiment: Inhibition of CYP2B6 in human liver microsomes in presence of NADPH; type: ADME
T2 sequence (P20813 whole entry): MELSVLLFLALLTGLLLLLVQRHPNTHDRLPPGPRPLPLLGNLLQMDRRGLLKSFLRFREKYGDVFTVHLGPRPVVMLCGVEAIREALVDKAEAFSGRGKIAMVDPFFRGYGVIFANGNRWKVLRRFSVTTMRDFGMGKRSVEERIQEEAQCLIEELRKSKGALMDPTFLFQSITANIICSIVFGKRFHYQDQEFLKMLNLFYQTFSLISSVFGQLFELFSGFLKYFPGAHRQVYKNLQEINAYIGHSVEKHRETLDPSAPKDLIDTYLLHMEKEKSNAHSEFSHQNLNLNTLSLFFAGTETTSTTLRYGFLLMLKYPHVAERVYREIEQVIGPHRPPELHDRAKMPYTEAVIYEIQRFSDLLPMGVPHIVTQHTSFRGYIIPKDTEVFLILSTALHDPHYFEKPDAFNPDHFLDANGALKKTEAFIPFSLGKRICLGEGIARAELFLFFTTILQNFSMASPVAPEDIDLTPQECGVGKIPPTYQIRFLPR

Cytochrome P450 3A4 = Cytochrome P450 3A4 (Homo sapiens, UniProt P08684); experiment: Inhibition of CYP3A4 in human liver microsomes in presence of NADPH; type: ADME
Cytochrome P450 2C9 = Cytochrome P450 2C9 (Homo sapiens, UniProt P11712); experiment: Inhibition of CYP2C9 in human liver microsomes in presence of NADPH; type: ADME
[16] = Protein binding in human plasma at 1 uM after 4 hrs by LC/MS/MS analysis; type: ADME, cell-free; conditions: read-out: PPB (converted)
Mus musculus = experiment: Acute toxicity in KM mouse up to 1.5 g/kg, po administered as single dose measured after 14 days; type: organism-based; conditions: in vivo, 1500 mg/kg, 336 h
Rattus norvegicus [17] = experiment: Anti-hypertensive activity in MCT-induced pulmonary hypertension Wistar rat model assessed as mean pulmonary artery pressure at 1.25 mg/kg, po administered for 3 weeks (reference value: 52.55 mmHg); type: functional; method in brief: as §1
Rattus norvegicus [18] = experiment: Anti-hypertensive activity in MCT-induced pulmonary hypertension Wistar rat model assessed as reduction in RVHI at 1.25 mg/kg, po administered for 3 weeks; type: functional, organism-based; method in brief: as §1
Rattus norvegicus [19] = experiment: Anti-hypertensive activity in MCT-induced pulmonary hypertension Wistar rat model assessed as reduction in wall thickness percentage at 1.25 mg/kg, po administered for 3 weeks; type: functional, organism-based; method in brief: as §1

Voltage-gated inwardly rectifying potassium channel KCNH2, sequence (Q12809 whole entry): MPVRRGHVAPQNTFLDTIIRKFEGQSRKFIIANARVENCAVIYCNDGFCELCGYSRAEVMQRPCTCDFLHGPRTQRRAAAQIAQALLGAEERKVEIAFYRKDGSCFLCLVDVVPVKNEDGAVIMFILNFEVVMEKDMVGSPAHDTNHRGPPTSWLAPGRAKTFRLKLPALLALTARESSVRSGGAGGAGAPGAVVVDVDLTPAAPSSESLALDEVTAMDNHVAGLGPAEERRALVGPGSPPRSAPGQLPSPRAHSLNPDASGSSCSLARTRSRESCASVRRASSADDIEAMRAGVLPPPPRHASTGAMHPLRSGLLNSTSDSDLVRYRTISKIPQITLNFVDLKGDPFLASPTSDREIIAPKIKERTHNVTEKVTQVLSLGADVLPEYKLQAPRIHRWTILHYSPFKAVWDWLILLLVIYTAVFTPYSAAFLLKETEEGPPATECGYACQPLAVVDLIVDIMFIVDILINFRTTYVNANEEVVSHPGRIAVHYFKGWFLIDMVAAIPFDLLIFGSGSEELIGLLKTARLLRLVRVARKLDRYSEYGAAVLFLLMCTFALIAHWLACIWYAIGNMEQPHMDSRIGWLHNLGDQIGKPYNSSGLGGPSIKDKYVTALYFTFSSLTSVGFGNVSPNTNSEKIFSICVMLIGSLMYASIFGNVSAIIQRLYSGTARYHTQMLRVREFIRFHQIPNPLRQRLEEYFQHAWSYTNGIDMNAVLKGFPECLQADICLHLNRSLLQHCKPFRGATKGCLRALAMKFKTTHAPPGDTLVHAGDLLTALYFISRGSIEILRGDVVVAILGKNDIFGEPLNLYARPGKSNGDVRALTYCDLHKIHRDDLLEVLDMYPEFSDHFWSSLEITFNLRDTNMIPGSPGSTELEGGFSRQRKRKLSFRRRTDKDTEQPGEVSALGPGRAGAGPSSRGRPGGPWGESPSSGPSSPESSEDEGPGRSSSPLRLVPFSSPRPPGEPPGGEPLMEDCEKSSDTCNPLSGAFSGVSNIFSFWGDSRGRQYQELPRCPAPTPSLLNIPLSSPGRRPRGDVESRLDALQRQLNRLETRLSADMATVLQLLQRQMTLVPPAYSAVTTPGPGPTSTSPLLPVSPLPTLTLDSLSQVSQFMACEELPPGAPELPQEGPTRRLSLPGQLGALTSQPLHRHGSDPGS
Dual 3',5'-cyclic-AMP and -GMP phosphodiesterase 11A, sequence (Q9HCR9 whole entry, the tested form may be a part): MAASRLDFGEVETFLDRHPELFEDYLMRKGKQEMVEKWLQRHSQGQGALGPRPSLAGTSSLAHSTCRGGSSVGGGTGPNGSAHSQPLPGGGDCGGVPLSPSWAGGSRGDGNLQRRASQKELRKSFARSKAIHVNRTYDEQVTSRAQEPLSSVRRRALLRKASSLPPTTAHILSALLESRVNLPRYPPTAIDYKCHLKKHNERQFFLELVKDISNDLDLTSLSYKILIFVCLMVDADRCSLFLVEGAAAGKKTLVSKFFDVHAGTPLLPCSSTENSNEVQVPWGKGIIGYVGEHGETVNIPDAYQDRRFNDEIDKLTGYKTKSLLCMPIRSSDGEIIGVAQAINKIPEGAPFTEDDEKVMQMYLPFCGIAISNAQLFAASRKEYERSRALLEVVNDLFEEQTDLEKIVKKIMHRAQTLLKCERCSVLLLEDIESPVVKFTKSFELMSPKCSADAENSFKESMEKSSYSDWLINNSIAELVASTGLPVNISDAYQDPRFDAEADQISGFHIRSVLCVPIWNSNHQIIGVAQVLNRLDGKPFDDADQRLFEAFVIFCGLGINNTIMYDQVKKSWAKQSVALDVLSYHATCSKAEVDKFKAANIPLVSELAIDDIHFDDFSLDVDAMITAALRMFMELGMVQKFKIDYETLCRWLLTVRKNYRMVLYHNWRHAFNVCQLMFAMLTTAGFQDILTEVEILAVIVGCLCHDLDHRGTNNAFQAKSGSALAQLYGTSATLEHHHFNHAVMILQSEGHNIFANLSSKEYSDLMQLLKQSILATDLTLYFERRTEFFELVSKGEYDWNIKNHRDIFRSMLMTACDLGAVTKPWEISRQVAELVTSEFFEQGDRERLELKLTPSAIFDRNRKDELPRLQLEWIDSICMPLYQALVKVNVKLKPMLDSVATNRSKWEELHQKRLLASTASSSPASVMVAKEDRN
Cytochrome P450 3A4, sequence (P08684 whole entry): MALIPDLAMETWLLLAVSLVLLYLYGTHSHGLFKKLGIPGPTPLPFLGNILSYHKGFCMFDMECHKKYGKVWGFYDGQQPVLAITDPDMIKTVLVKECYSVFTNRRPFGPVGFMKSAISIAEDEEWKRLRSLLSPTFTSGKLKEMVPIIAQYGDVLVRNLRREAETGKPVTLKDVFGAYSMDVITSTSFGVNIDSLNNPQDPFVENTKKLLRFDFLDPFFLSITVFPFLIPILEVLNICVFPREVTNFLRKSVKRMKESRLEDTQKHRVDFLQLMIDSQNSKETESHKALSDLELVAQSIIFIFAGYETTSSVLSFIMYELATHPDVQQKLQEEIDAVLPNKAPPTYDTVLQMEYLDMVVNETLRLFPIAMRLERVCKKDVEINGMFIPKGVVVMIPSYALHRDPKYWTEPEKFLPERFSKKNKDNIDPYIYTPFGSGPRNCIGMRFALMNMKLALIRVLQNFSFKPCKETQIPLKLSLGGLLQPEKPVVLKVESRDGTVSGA
3',5'-cyclic-AMP phosphodiesterase 4D, sequence (Q08499 whole entry, the tested form may be a part): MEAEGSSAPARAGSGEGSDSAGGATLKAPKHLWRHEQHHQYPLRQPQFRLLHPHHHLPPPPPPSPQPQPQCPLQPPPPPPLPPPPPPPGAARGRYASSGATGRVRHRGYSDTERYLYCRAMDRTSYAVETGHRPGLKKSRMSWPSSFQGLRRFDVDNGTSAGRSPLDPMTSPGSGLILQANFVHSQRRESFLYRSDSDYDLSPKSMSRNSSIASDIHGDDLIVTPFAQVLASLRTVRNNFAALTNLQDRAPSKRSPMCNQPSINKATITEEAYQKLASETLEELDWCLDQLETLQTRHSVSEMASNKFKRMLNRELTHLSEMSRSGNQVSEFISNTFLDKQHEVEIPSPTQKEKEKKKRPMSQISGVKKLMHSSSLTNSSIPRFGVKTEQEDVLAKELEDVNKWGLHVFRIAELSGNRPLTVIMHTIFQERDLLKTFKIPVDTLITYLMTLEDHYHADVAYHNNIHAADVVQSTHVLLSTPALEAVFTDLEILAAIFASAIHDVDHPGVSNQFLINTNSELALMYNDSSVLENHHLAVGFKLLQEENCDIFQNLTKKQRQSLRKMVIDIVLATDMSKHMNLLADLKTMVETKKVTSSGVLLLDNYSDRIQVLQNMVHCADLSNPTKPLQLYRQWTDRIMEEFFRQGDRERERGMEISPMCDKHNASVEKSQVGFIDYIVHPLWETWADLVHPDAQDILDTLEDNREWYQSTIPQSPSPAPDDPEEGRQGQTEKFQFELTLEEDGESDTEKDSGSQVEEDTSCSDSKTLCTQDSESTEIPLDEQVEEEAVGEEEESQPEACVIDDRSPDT
Cytochrome P450 2C9, sequence (P11712 whole entry): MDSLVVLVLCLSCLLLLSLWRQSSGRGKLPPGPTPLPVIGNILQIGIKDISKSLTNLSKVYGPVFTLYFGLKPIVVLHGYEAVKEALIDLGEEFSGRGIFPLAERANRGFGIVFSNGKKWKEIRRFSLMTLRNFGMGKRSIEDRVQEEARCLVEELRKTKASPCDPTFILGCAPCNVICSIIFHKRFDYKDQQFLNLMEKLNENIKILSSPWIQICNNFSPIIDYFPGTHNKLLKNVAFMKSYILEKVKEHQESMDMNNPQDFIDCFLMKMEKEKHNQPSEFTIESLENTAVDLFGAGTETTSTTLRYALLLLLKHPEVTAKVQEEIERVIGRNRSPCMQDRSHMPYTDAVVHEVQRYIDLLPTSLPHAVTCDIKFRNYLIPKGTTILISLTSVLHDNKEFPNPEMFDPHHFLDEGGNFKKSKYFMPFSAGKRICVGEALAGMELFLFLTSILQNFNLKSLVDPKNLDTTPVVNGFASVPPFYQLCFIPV
cGMP-dependent 3',5'-cyclic phosphodiesterase, sequence (O00408 whole entry, the tested form may be a part): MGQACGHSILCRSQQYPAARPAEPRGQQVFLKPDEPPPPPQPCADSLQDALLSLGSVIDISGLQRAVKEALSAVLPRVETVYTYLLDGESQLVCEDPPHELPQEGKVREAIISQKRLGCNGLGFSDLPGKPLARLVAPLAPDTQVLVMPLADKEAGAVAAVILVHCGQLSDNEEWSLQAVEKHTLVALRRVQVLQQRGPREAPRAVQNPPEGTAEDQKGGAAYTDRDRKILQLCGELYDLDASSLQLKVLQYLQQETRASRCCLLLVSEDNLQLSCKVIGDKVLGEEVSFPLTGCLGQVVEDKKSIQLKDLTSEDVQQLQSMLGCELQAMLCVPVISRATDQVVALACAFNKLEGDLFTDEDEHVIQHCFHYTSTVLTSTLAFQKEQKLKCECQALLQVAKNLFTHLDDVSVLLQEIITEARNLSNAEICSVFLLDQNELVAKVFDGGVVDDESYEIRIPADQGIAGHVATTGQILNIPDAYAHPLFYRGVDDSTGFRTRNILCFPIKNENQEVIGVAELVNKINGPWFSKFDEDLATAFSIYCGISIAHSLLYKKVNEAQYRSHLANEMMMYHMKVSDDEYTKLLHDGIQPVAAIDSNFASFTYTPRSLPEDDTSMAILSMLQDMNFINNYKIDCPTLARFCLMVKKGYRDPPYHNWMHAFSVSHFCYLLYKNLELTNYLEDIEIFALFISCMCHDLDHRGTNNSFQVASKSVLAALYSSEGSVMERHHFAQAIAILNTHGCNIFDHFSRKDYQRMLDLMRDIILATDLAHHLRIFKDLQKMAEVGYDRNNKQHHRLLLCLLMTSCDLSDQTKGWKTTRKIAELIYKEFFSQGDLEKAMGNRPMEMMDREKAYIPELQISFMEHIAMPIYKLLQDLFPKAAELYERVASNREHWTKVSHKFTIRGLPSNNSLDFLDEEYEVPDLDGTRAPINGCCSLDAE

Compound: CN1CCN(CCNc2cc(O)c3c(=O)c4c(-c5nccs5)[nH]c(Cc5ccc6c(c5)OCO6)c4oc3c2)CC1
- IC50 [1]: 0.39 nM
- half-life at 0.5 µM [2]: 5.26 min
- Intrinsic clearance (CLint) [3]: 263.4 µL/min/mg
- CLint scaled at 0.5 µM [4]: 28.3 L/h/kg
- hepatic extraction ratio at 0.5 µM [5]: 0.9
- K [6]: 0.1317

Compound: O=c1c2cc(F)ccc2oc2c(Cc3ccc4c(c3)OCO4)[nH]c(-c3nccs3)c12
- IC50 [1]: 4.03 nM

Compound: COc1ccc2c(=O)c3c(-c4nccs4)[nH]c(Cc4ccc5c(c4)OCO5)c3oc2c1
- IC50 [1]: 2.64 nM

Compound: CCCc1nn(C)c2c(=O)[nH]c(-c3cc(S(=O)(=O)N4CCN(C)CC4)ccc3OCC)nc12.O=C(O)CC(O)(CC(=O)O)C(=O)O [SILDENAFIL CITRATE]
- Activity (Rattus norvegicus [7]): 20.86 mmHg

Compound: O=c1c2cc(Br)ccc2oc2c(Cc3ccc4c(c3)OCO4)[nH]c(-c3nccs3)c12
- IC50 [1]: 3.82 nM

Compound: O=c1c2ccc(Br)cc2oc2c(Cc3ccc4c(c3)OCO4)[nH]c(-c3nccs3)c12
- IC50 [1]: 1.58 nM

Compound: CNc1cc(O)c2c(=O)c3c(-c4nccs4)[nH]c(Cc4ccc5c(c4)OCO5)c3oc2c1
- IC50 [1]: 0.52 nM

Compound: O=c1c2c(F)cccc2oc2c(Cc3ccc4c(c3)OCO4)[nH]c(-c3nccs3)c12
- IC50 [1]: 1.41 nM
- half-life at 0.5 µM [2]: 9.52 min
- Intrinsic clearance (CLint) [3]: 145.6 µL/min/mg
- CLint scaled at 0.5 µM [4]: 15.7 L/h/kg
- hepatic extraction ratio at 0.5 µM [5]: 0.83
- K [6]: 0.0728

Compound: O=c1c2c(O)cccc2oc2c(Cc3ccc4c(c3)OCO4)[nH]c(-c3nccs3)c12
- IC50 [1]: 1.05 nM

Compound: CCCc1nn(C)c2c(=O)[nH]c(-c3cc(S(=O)(=O)N4CCN(C)CC4)ccc3OCC)nc12 [listing 1 of 2 here]
- Activity (Rattus norvegicus [8]): Active
- Activity (Rattus norvegicus [9]): Active

Compound: O=c1c2cc(F)cc(F)c2oc2c(Cc3ccc4c(c3)OCO4)[nH]c(-c3nccs3)c12
- IC50 [1]: 1.63 nM

Compound: CN1CC(=O)N2[C@H](c3ccc4c(c3)OCO4)c3[nH]c4ccccc4c3C[C@@H]2C1=O
- Ratio IC50 (Homo sapiens): 20

Compound: COc1c(Cl)ccc2oc3c(Cc4ccc5c(c4)OCO5)[nH]c(-c4nccs4)c3c(=O)c12
- IC50 [1]: 6.82 nM

Compound: O=c1c2c(F)cc(Br)cc2oc2c(Cc3ccc4c(c3)OCO4)[nH]c(-c3nccs3)c12
- IC50 [1]: 2.37 nM

Compound: O=c1c2ccc(Cl)cc2oc2c(Cc3ccc4c(c3)OCO4)[nH]c(-c3nccs3)c12
- IC50 [1]: 2.64 nM

Compound: O=c1c2cccc(Cl)c2oc2c(Cc3ccc4c(c3)OCO4)[nH]c(-c3nccs3)c12
- IC50 [1]: 2.09 nM

Compound: O=c1c2ccc(F)cc2oc2c(Cc3ccc4c(c3)OCO4)[nH]c(-c3nccs3)c12
- IC50 [1]: 2.38 nM

Compound: COc1cccc2oc3c(Cc4ccc5c(c4)OCO5)[nH]c(-c4nccs4)c3c(=O)c12
- IC50 [1]: 4.38 nM

Compound: O=c1c2cc(Cl)cc(Br)c2oc2c(Cc3ccc4c(c3)OCO4)[nH]c(-c3nccs3)c12
- IC50 [1]: 3.04 nM

Compound: COCCNc1cc(O)c2c(=O)c3c(-c4nccs4)[nH]c(Cc4ccc5c(c4)OCO5)c3oc2c1
- IC50 [10]: 106 nM
- IC50 [11]: 43 nM
- IC50 [12]: 1.2 nM
- IC50 [13]: 46 nM
- IC50 [14]: 39 nM
- half-life at 0.5 µM [2]: 15.1 to 18.3 min
- Intrinsic clearance (CLint) [3]: 75.6 to 92 µL/min/mg
- CLint scaled at 0.5 µM [4]: 8.17 to 9.89 L/h/kg
- IC50 [15]: > 30000 nM
- IC50 (Cytochrome P450 1A2): > 10000 nM
- IC50 (Cytochrome P450 2B6): > 10000 nM
- IC50 (Cytochrome P450 3A4): > 10000 nM
- IC50 (Cytochrome P450 2C9): 135 nM
- fraction unbound at 4 h, 1 µM [16]: 0.023
- Activity (Mus musculus): Non-Toxic
- Activity (Rattus norvegicus [17]): 19.94 mmHg
- Activity (Rattus norvegicus [18]): Active
- Activity (Rattus norvegicus [19]): Active
- K [6]: 0.0378 to 0.046

Compound: O=c1c2c(O)cc(NCCN3CCOCC3)cc2oc2c(Cc3ccc4c(c3)OCO4)[nH]c(-c3nccs3)c12
- IC50 [1]: 0.79 nM

Compound: CCCc1nn(C)c2c(=O)[nH]c(-c3cc(S(=O)(=O)N4CCN(C)CC4)ccc3OCC)nc12 [listing 2 of 2 here]
- half-life at 0.5 µM [2]: 5.37 min
- Intrinsic clearance (CLint) [3]: 258.2 µL/min/mg
- CLint scaled at 0.5 µM [4]: 27.8 L/h/kg
- K [6]: 0.1291

Compound: O=c1c2cc(Cl)ccc2oc2c(Cc3ccc4c(c3)OCO4)[nH]c(-c3nccs3)c12
- IC50 [1]: 9.63 nM
